In data set [1] the test system is Candida albicans. As to the kind of experiment: Induction of morphological changes in Candida albicans assessed as incomplete cell wall structure at 0.53 to 1.06 microg/ml incubated for 16 to 24 hrs by transmission electron microscopic analysis. The format is functional, organism-based. The conditions noted are these: dose 0.53-1.06 µg/ml, time 16-24 hrs. Put shortly: (§1)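 C. albicans at 5×10^5 CFU/mL in SDB shaken with drug (0.27, 0.53, 1.06 µg/mL), fluconazole or no drug at 30 °C, 150 r/min, for 16-24 h. Pellets washed with PBS and fixed in cold 3% paraformaldehyde/2.5% glutaraldehyde at 4 °C, then 1% OsO4. Dehydrated in acetone and embedded in Epon-812. 60-90 nm sections stained with uranyl acetate and lead citrate, imaged by TEM.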

For data set [2], the system named is Candida albicans. As to the kind of experiment: Antifungal activity against Candida albicans assessed as sparse distribution of fungal cells at 0.27 to 1.06 microg/ml measured after 4 to 8 hrs by inverted microscopic analysis. In kind it is functional, organism-based. The conditions noted are these: dose 0.27-1.06 µg/ml, time 4-8 hrs. The essentials: (§2)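 Hyphae were induced in SD+10% FBS or in Spider medium. Log-phase cells at 1×10^5 CFU/mL final, 1 mL per well in 24-well plates, 3 wells per group. Drug at 0.27, 0.53 or 1.06 µg/mL, fluconazole, or no-drug control. Incubated at 30 °C; hyphal formation observed and photographed by inverted microscope at 4 h and 8 h.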

The test system of data set [3] is Candida albicans. Put plainly: Induction of morphological changes in Candida albicans assessed as blurred boundary between cell wall and cell membrane at 0.53 to 1.06 microg/ml incubated for 16 to 24 hrs by transmission electron microscopic analysis. In kind it is functional, organism-based. The conditions noted are these: dose 0.53-1.06 µg/ml, time 16-24 hrs. Put shortly:
as §1

Data set [4] deals with Candida albicans. As to the kind of experiment: Antibiofilm activity in Candida albicans SC5314 assessed as appearance of yeast form of fungal cells at 0.27 microg/ml measured after 24 hrs by inverted microscopic analysis. The conditions noted are these: dose 0.27 µg/ml. The format is functional, organism-based. The essentials:
(§3)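 Log-phase C. albicans in RPMI1640+10% FBS at 1×10^5 CFU/mL allowed to adhere in 24-well plates for 90 min at 30 °C; unattached medium removed. 1 mL medium with drug (0.27, 0.53, 1.06 µg/mL) or without drug added; 24 h at 30 °C. Biofilm stained with crystal violet 30 min, washed 3× with PBS, viewed by inverted microscope.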

Data set [5] deals with Candida albicans. Put plainly: Antifungal activity against Candida albicans assessed as inhibition of mycelia formation at 0.27 to 1.06 microg/ml measured after 4 to 8 hrs by inverted microscopic analysis. The format is functional, organism-based. The conditions noted are these: dose 0.27-1.06 µg/ml, time 4-8 hrs. Put shortly: as §2
The test system of data set [6] is Candida albicans. Put plainly: Induction of morphological changes in Candida albicans assessed as unclear cell membrane outline at 0.53 to 1.06 microg/ml incubated for 16 to 24 hrs by transmission electron microscopic analysis. The conditions noted are these: dose 0.53-1.06 µg/ml, time 16-24 hrs. The format is functional, organism-based. The essentials: as §1
The next data set concerns Cell membrane. As to the kind of experiment: Induction of cell membrane permeability in Candida albicans assessed as increase in red fluorescence incubated for 16 to 24 hrs by PI staining based fluorescence microscopic analysis. In kind it is subcellular. The conditions noted are these: time 16-24 hrs. Put shortly: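 C. albicans at 1×10^5 CFU/mL in SDB grown with drug (0.27, 0.53, 1.06 µg/mL), fluconazole or no drug at 30 °C, 150 r/min, for 16-24 h. Cells washed and resuspended in PBS at 2×10^6 CFU/mL. Stained with propidium iodide (final 5 µg/mL) 30 min at room temperature in the dark, then washed. Imaged by fluorescence microscopy and fluorescence intensity measured.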

In data set [7] the test system is Candida albicans. Put plainly: Antifungal activity against drug sensitive Candida albicans SC5314 assessed as inhibition of fungal growth incubated for 24 hrs by CLSI protocol based microdilution method. The format is functional. Put shortly:
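Broth microdilution of log-phase C. albicans at 1×10^5 CFU/mL in Sabouraud liquid medium (SDB). Compounds serially diluted 5-fold to final 200-0.064 µg/mL, DMSO below 0.1%. Triplicate wells, 200 µL final volume, with growth, blank and fluconazole controls. Incubated 24 h at 30 °C, OD read at 630 nm; experiment repeated three times.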

Data set [8] relates to Candida albicans. Put plainly: Antibiofilm activity in Candida albicans SC5314 assessed as appearance of short mycelia at 0.27 microg/ml measured after 24 hrs by inverted microscopic analysis. The format is functional, organism-based. The conditions noted are these: dose 0.27 µg/ml. The essentials:
as §3

Data set [9] concerns Candida albicans. As to the kind of experiment: Antifungal activity against drug resistant Candida albicans SC5314-FR assessed as inhibition of fungal growth incubated for 24 hrs by CLSI protocol based microdilution method. In kind it is functional. The essentials:
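Fluconazole-resistant strain derived from SC5314 by fluconazole exposure. Log-phase cells at 1×10^5 CFU/mL in SDB. Drug fivefold serial dilutions, 200–0.064 µg/mL final, DMSO <0.1%, triplicate wells, 200 µL. Incubated 30 °C for 24 h and read at OD630. Growth, blank and fluconazole controls included. Run three times.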

Data set [10] has as its system Candida albicans. As to the kind of experiment: Antibiofilm activity in Candida albicans SC5314 assessed as decrease in number of mycelia at 0.27 microg/ml measured after 24 hrs by inverted microscopic analysis. The conditions noted are these: dose 0.27 µg/ml. In kind it is functional, organism-based. Put shortly: as §3
In data set [11] the test system is Candida albicans. As to the kind of experiment: Antibiofilm activity in Candida albicans SC5314 assessed as appearance of fungal cells in yeast shape with few mycelia measured after 24 hrs by inverted microscopic analysis. The format is functional, organism-based. The conditions noted are these: dose 0.27-1.06 µg/ml. Put shortly:
as §3

In another data set the test system is 16HBE14o-. As to the kind of experiment: Cytotoxicity against human 16HBE14o- cells assessed as reduction in cell viability at <=4 microg/ml incubated for 48 hrs by CCK8 assay. The conditions noted are these: dose < 4 µg/ml. In kind it is toxicity, cell-based. The essentials:
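16HBE cells in RPMI1640 with 10% FBS and 1% antibiotics, seeded in 96-well plates and attached for 24 h at 37 °C. Drug serially diluted 5-fold from 100 µg/mL in complete medium, with growth and blank controls. Exposure 48 h, then viability read with CCK8 reagent.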

Data set [12] has as its system Candida albicans. Put plainly: Induction of morphological changes in Candida albicans assessed as cell enlargement at 0.53 to 1.06 microg/ml incubated for 16 to 24 hrs by transmission electron microscopic analysis. The format is functional, organism-based. The conditions noted are these: dose 0.53-1.06 µg/ml, time 16-24 hrs. Put shortly:
as §1

Data set [13] deals with Candida albicans. As to the kind of experiment: Antifungal activity against Candida albicans SC5314 assessed as inhibition of fungal growth measured up to 48 hrs by time-killing curve analysis. The format is functional, organism-based. The essentials:
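Log-phase cells at 1×10^5 CFU/mL in SDB, 10 mL per group. Drug at 0.27, 0.53 or 1.06 µg/mL, plus fluconazole and untreated controls. Shaken 150 r/min at 30 °C. Samples taken at 0, 4, 8, 12, 24, 36 and 48 h and read at A630, triplicate wells. Absorbance plotted against time.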

The test system of data set [14] is Candida albicans. Put plainly: Antibiofilm activity in Candida albicans SC5314 assessed as sparse distribution of fungal cells at 0.53 microg/ml measured after 24 hrs by inverted microscopic analysis. The format is functional, organism-based. The conditions noted are these: dose 0.53 µg/ml. Put shortly:
as §3

Data set [15] concerns Candida albicans. As to the kind of experiment: Induction of morphological changes in Candida albicans assessed as absence of intracellular substance at 0.53 microg/ml incubated for 16 to 24 hrs by transmission electron microscopic analysis. In kind it is functional, organism-based. The conditions noted are these: dose 0.53 µg/ml, time 16-24 hrs. The essentials:
as §1

In data set [16] the test system is Candida albicans. As to the kind of experiment: Induction of morphological changes in Candida albicans assessed as blurred spacing between cell wall and cell membrane at 0.53 microg/ml incubated for 16 to 24 hrs by transmission electron microscopic analysis. The conditions noted are these: dose 0.53 µg/ml, time 16-24 hrs. The format is functional, organism-based. Put shortly: as §1

Data set [17] deals with Candida albicans. Put plainly: Antifungal activity against Candida albicans assessed as reduction in invasion ability at 0.27 to 1.06 microg/ml measured after 4 to 8 hrs by inverted microscopic analysis. In kind it is functional, organism-based. The conditions noted are these: dose 0.27-1.06 µg/ml, time 4-8 hrs. The essentials:
as §2

The subject of data set [18] is Candida albicans. Put plainly: Induction of morphological changes in Candida albicans assessed as effect on cytoplasmic morphology at 0.53 to 1.06 microg/ml incubated for 16 to 24 hrs by transmission electron microscopic analysis. The conditions noted are these: dose 0.53-1.06 µg/ml, time 16-24 hrs. In kind it is functional, organism-based. Put shortly:
as §1

Data set [19] concerns Candida albicans. As to the kind of experiment: Antifungal activity against Candida albicans assessed as increase in pseudomycelial fungal cells at 0.27 to 1.06 microg/ml measured after 4 to 8 hrs by inverted microscopic analysis. The conditions noted are these: dose 0.27-1.06 µg/ml, time 4-8 hrs. In kind it is functional, organism-based. The essentials:
as §2

Values after ≈ are worked out from the molar mass of the structure shown. Active and inactive are the calls of the source. No cut-off for these calls is given here.

On to `O=C(Cn1cc(COC(Cn2ccnc2)c2ccc(Cl)cc2Cl)nn1)c1ccc2ccccc2c1` (stereo unspecified), for which the result with Candida albicans [1], with Candida albicans [2], in the data set with Candida albicans [3], with Candida albicans [4], in the data set on Candida albicans [5] and in the data set on Candida albicans [6] was Active. For the same compound, the outcome in the data set with Candida albicans [8], in the data set with Candida albicans [10], in the data set on Candida albicans [12], in the data set on Candida albicans [13], in the data set with Candida albicans [14] and with Candida albicans [15] was Active. Also, the outcome with Candida albicans [16], in the data set with Candida albicans [18] and in the data set with Candida albicans [19] was Active. Moreover, the Activity entry is “Dose-dependent-effect” in the data set on Cell membrane, “Dose-dependent-effect” in the data set with Candida albicans [11], “Non-toxic” in the data set with 16HBE14o- and “Active; Better Than That Of Fluconazole Group” in the data set with Candida albicans [17]. Also, the MIC50 in the data set with Candida albicans [7] was 0.53 µg/mL (≈ 1.05 µM); with Candida albicans [9] it was 10.9 µg/mL (≈ 21.6 µM).

(Values after ChEMBL document CHEMBL6177924, “Synthesis and antifungal evaluation of new azole derivatives containing 1,2,3-triazole” (RSC Med Chem, 2025).)
